Among the data in ChEMBL document CHEMBL1143597, “Thrombospondin-1 mimetic peptide inhibitors of angiogenesis and tumor growth: design, synthesis, and optimization of pharmacokinetics and biological activities” (J Med Chem, 2005) are IC50 values, retold here.

Assay [1] is described as follows: In vitro inhibitory concentration against HMVE cell migration was determined. The assay is classed as functional, cell-based. The note with it: Homo sapiens. A digest of the protocol: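 Primary HMVEC grown to 80-90% confluency, starved 18 h in EBM with 5% FCS, labelled with calcein AM 30 min at room temperature. Cells with or without compound (in D5W) are placed above a filter with VEGF (10 ng) below, then held 4 h at 37 °C, 5% CO2. Unmigrated cells are wiped off and fluorescence is read (485/530). % inhibition is taken versus the VEGF positive control.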

Assay [2] can be described thus: In vitro inhibitory concentration against HMVEC endothelial tube formation was determined. The assay is classed as functional, Homo sapiens.
The nature of assay [3]: In vitro inhibitory concentration against HMVEC endothelial tube formation was determined; […]. The format is functional, Homo sapiens.
A short description of assay [4]: In vitro inhibitory concentration against HMVEC endothelial tube formation was determined; 50 - 25 nM. The assay is classed as functional, Homo sapiens.
The nature of assay [5]: In vitro inhibitory concentration against HMVEC endothelial tube formation was determined; 0.25 - 0.10 nM. The assay is classed as functional, Homo sapiens.
Assay [6] in a line: In vitro inhibitory concentration against HMVEC endothelial tube formation was determined; 200 - 100 nM. The format is functional, Homo sapiens.
Assay [7] can be described thus: Inhibitory concentration against TSP-1 binding towards HMVEC cell line migration. The assay is classed as functional, cell-based. The note with it: Homo sapiens.

Each structure is given as a SMILES string. Where a SMILES comes first, the peptide text is derived from it. [ ]: non-standard residue; d: D form. d(aIle) = CC[C@H](C)[C@@H](N)C(=O)O; Nva = CCC[C@H](N)C(=O)O; Sar = CNCC(=O)O

As a reminder, the IC50 is the concentration that inhibits the measured activity by half. Lower therefore signals greater potency. Molecule `CCNC(=O)[C@H](CCCN=C(N)N)NC(=O)[C@@H](NC(=O)[C@H](CCCN=C(N)N)NC(=O)[C@@H](NC(=O)[C@H](NC(=O)[C@@H](NC(=O)CNC(C)=O)C(C)C)[C@H](C)CC)[C@@H](C)O)[C@@H](C)CC` gave an IC50 in assay [1] greater than 100 nM.
In assay [1], `CCC[C@H](NC(=O)[C@@H](NC(=O)[C@H](CCCN=C(N)N)NC(=O)[C@@H](NC(=O)[C@H](NC(=O)[C@@H](NC(=O)CNC(C)=O)C(C)C)[C@H](C)CC)[C@@H](C)O)[C@@H](C)CC)C(=O)NCC` returned an IC50 of 1.45 nM.
In the case of `CCC[C@H](NC(=O)[C@@H](NC(=O)[C@H](NC(=O)[C@@H](NC(=O)CNC(C)=O)C(C)C)[C@H](C)CC)[C@@H](C)O)C(=O)N[C@H](C(=O)N[C@@H](CCCN=C(N)N)C(=O)NCC)[C@@H](C)CC`, in assay [1], the concentration for half-maximal inhibition (IC50) came out at 4.22 nM.
In assay [1], `CCC[C@H](NC(=O)[C@@H](NC(=O)[C@H](NC(=O)[C@@H](NC(=O)CNC(C)=O)C(C)C)[C@H](C)CC)[C@@H](C)O)C(=O)N[C@H](C(=O)N[C@@H](CCCN=C(N)N)C(=O)N1CCC[C@H]1C(=O)NCC)[C@@H](C)CC` had an IC50 of 0.07 nM.
As to `CCC[C@H](NC(=O)[C@@H](NC(=O)[C@H](NC(=O)[C@@H](NC(=O)CNC(=O)CN(C)C(C)=O)C(C)C)[C@H](C)CC)[C@@H](C)O)C(=O)N[C@H](C(=O)N[C@@H](CCCN=C(N)N)C(=O)N1CCC[C@H]1C(=O)NC(C)C)[C@@H](C)CC`, the IC50 in assay [2] was greater than 1000 nM; in assay [1] it was 29 nM.
Consider `CCC[C@H](NC(=O)[C@@H](NC(=O)[C@H](NC(=O)[C@@H](NC(=O)CNC(=O)CN(C)C(=O)CCC(=O)O)C(C)C)[C@H](C)CC)[C@@H](C)O)C(=O)N[C@H](C(=O)N[C@@H](CCCN=C(N)N)C(=O)N1CCC[C@H]1C(=O)NCC)[C@@H](C)CC`, for which the IC50 came out at 10 nM in assay [3] and 0.26 nM in assay [1].
Consider `CCC[C@@H](C(=O)N[C@H](C(=O)N[C@@H](CCCN=C(N)N)C(=O)N1CCC[C@H]1C(=O)NCC)[C@@H](C)CC)N(C)C(=O)[C@@H](NC(=O)[C@H](NC(=O)[C@@H](NC(=O)CNC(=O)CN(C)C(C)=O)C(C)C)[C@H](C)CC)[C@@H](C)O`, for which the IC50 turned out to be 0.54 nM in assay [1] and 50 nM in assay [4].
Take `CCC[C@@H](C(=O)N[C@H](C(=O)N[C@@H](CCCN=C(N)N)C(=O)N1CCC[C@H]1C(=O)NCC)[C@@H](C)CC)N(C)C(=O)[C@@H](NC(=O)[C@H](NC(=O)[C@@H](NC(=O)CNC(=O)CN(C)C(=O)CCC(=O)O)C(C)C)[C@H](C)CC)[C@@H](C)O`: the values for the IC50 in assay [3] and in assay [1] were 10 nM and 0.45 nM, respectively.
`CCC[C@@H](C(=O)N[C@H](C(=O)N[C@@H](CCCN=C(N)N)C(=O)N1CCC[C@H]1C(=O)NC(C)C)[C@@H](C)CC)N(C)C(=O)[C@@H](NC(=O)[C@H](NC(=O)[C@@H](NC(=O)CNC(=O)CN(C)C(=O)CCC(=O)O)C(C)C)[C@H](C)CC)[C@@H](C)O`: the IC50 in assay [1] came to 0.06 nM; in assay [5], 0.25 nM.
As for `CCC[C@H](NC(=O)[C@@H](NC(=O)[C@H](NC(=O)[C@@H](NC(=O)CNC(=O)CN(C)C(C)=O)C(C)C)[C@H](C)CC)[C@@H](C)O)C(=O)N[C@H](C(=O)N[C@@H](CCCN=C(N)N)C(=O)N1CCC[C@H]1C(=O)NCC)[C@@H](C)CC` [ABT 510] (Ac-[Sar]GV[dI]T[Nva]IRP-NHEt), the IC50 in assay [6] came out at 200 nM; in assay [7], 0.03 nM.
In the case of `CCC[C@H](NC(=O)[C@@H](NC(=O)[C@H](NC(=O)[C@@H](NC(=O)CNC(=O)CN(C)C(C)=O)C(C)C)[C@@H](C)CC)[C@@H](C)O)C(=O)N[C@H](C(=O)N[C@@H](CCCNC(=N)N)C(=O)N1CCC[C@H]1C(=O)NCC)[C@@H](C)CC` [ABT-510] (Ac-[Sar]GV[d(aIle)]T[Nva]IRP-NHEt), the IC50 in assay [7] came out at 0.89 nM; in assay [3], 10 nM.
